Measurements taken from ChEMBL document CHEMBL4049453, “Discovery of Mixed Pharmacology Melanocortin-3 Agonists and Melanocortin-4 Receptor Tetrapeptide Antagonist Compounds (TACOs) Based on the Sequence Ac-Xaa1-Arg-(pI)DPhe-Xaa4-NH2” (J Med Chem, 2017).
Calls of active or inactive are those of the source. The calls are words filed in the database; no cut-off is given here. Non-standard residues stand in square brackets, D forms with d. Residues, ends and D or L forms follow the SMILES beside them. Bip = N[C@@H](Cc1ccc(-c2ccccc2)cc1)C(=O)O; dPhe(4-I) = N[C@H](Cc1ccc(I)cc1)C(=O)O; 2Nal = N[C@@H](Cc1ccc2ccccc2c1)C(=O)O; d2Nal = N[C@H](Cc1ccc2ccccc2c1)C(=O)O; Bta = N[C@@H](Cc1csc2ccccc12)C(=O)O

Tests used:
[1] = molecular target: Melanocortin receptor 3 (Mus musculus) (UniProt P33033); assay: Agonist activity at mouse MC3R expressed in HEK293 cells assessed as induction of cAMP accumulation up to 100 uM after 2 hrs by alpha screen assay relative to NDP-MSH; format: functional, cell-based
How it was run: (§1)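 HEK293 stably expressing mouse MC1R/MC3R/MC4R/MC5R (pCDNA3). Cells in stimulation buffer (HBSS, 0.5 mM IBMX, 5 mM HEPES, 0.1% BSA, pH 7.4) at 1000 cells/μL with anti-cAMP acceptor beads. Ligand given 10−4 to 10−10 M (or 10−6 to 10−12 M) for 2 h at RT in the dark, then donor beads/biotin-cAMP lysis mix for 2 h. AlphaScreen cAMP read-out, normalized to 10−6 M NDP-MSH as 100%.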

Melanocortin receptor 4 = Melanocortin receptor 4 (Mus musculus, UniProt P56450); assay: Agonist activity at mouse MC4R expressed in HEK293 cells assessed as induction of cAMP accumulation up to 100 uM after 2 hrs by alpha screen assay relative to NDP-MSH; format: cell-based; conditions: read-out: Activity
[2] = molecular target: Melanocortin receptor 3 (Mus musculus) (UniProt P33033); assay: Antagonist activity at mouse MC3R expressed in HEK293 cells assessed as inhibition of NDP-MSH induced-cAMP accumulation up to 10 uM after 2 hrs by alpha screen assay; format: functional, cell-based
How it was run: (§2)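 mouse MC3R or MC4R in stably transfected HEK293 cells, AlphaScreen cAMP assay (IBMX stimulation buffer, 2 h RT incubation, then 2 h with donor-bead lysis mix). […] Run in triplicate.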

[3] = molecular target: Melanocortin receptor 4 (Mus musculus) (UniProt P56450); assay: Antagonist activity at mouse MC4R expressed in HEK293 cells assessed as inhibition of NDP-MSH induced-cAMP accumulation up to 10 uM after 2 hrs by alpha screen assay; format: functional, cell-based; how it was run: as §2
[4] = molecular target: Melanocyte-stimulating hormone receptor (Mus musculus) (UniProt Q01727); assay: Agonist activity at mouse MC1R expressed in HEK293 cells assessed as induction of cAMP accumulation up to 100 uM after 2 hrs by alpha screen assay relative to NDP-MSH; format: functional, cell-based; how it was run: as §1
Melanocyte-stimulating hormone receptor (Mus musculus), sequence (Q01727 whole entry, looked up): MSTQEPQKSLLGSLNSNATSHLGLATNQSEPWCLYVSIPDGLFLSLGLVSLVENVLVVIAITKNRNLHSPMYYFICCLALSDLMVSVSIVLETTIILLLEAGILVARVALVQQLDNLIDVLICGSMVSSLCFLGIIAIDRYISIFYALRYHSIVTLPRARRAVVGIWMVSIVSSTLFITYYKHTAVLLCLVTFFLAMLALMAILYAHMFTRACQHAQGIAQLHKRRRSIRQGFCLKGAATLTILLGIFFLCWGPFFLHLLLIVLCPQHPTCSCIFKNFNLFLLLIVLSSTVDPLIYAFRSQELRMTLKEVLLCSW

Melanocortin receptor 3 (Mus musculus), sequence (P33033 whole entry): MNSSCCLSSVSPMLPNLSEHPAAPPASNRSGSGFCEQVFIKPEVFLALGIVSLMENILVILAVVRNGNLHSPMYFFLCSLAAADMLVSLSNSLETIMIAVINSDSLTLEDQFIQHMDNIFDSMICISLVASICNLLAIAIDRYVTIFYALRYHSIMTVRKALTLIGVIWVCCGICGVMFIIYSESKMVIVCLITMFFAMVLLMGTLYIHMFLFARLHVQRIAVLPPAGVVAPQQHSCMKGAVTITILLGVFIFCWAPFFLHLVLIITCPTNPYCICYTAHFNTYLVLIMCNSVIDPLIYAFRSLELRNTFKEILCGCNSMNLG
Melanocortin receptor 4, sequence (P56450 whole entry): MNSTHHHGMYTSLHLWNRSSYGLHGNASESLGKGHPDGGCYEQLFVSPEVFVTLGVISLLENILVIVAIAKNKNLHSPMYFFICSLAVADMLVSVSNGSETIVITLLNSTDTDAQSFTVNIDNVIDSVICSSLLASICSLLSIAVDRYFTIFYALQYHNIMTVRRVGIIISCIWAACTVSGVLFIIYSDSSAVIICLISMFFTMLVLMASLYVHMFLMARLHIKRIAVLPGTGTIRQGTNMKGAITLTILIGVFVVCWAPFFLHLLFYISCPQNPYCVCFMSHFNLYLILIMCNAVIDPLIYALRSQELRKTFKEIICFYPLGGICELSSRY
Melanocortin receptor 4 (Mus musculus), sequence (P56450 whole entry): as above

Row | SMILES | Activity [1] [%] | Emax (Melanocortin receptor 4) [%] | inhibition [2] | inhibition [3] | Activity [4] [%]
1 | CC(=O)N[C@@H](Cc1csc2ccccc12)C(=O)N[C@@H](CCCNC(=N)N)C(=O)N[C@H](Cc1ccc(I)cc1)C(=O)N[C@@H](Cc1ccc2ccccc2c1)C(N)=O | < 20 | < 20 | inactive | inactive | 
2 | CC(=O)N1Cc2ccccc2C[C@H]1C(=O)N[C@@H](CCCNC(=N)N)C(=O)N[C@H](Cc1ccc(I)cc1)C(=O)N[C@@H](Cc1ccc2ccccc2c1)C(N)=O (HELM PEPTIDE1{[ac].[Tic].R.[O=C([C@@H](Cc1ccc(I)cc1)N[*:1])[*:2]].[O=C([C@H](Cc1ccc2ccccc2c1)N[*:1])[*:2]].[am]}$$$$V2.0) | < 20 | < 20 | inactive |  | 
3 | CC(=O)N1Cc2ccccc2C[C@H]1C(=O)N[C@@H](CCCNC(=N)N)C(=O)N[C@H](Cc1ccc(I)cc1)C(=O)N[C@@H](Cc1ccc(-c2ccccc2)cc1)C(N)=O (HELM PEPTIDE1{[ac].[Tic].R.[O=C([C@@H](Cc1ccc(I)cc1)N[*:1])[*:2]].[O=C([C@H](Cc1ccc(-c2ccccc2)cc1)N[*:1])[*:2]].[am]}$$$$V2.0) | < 20 | < 20 | inactive | inactive | 
4 | CC(=O)N1Cc2ccccc2C[C@H]1C(=O)N[C@@H](CCCNC(=N)N)C(=O)N[C@H](Cc1ccc(I)cc1)C(=O)NC(Cc1ccccc1)C(N)=O (stereo in doubt) | < 20 | < 20 | inactive | inactive | 
5 | CC(=O)N[C@@H](Cc1ccc2ccccc2c1)C(=O)N[C@@H](CCCNC(=N)N)C(=O)N[C@H](Cc1ccc(I)cc1)C(=O)NC(Cc1ccccc1)C(N)=O (stereo in doubt) |  | < 20 | inactive | inactive | 
6 | CC(=O)N[C@@H](Cc1csc2ccccc12)C(=O)N[C@@H](CCCNC(=N)N)C(=O)N[C@H](Cc1ccc(I)cc1)C(=O)NC(Cc1ccccc1)C(N)=O (stereo in doubt) |  | < 20 | inactive | inactive | 
7 | CC(=O)NC(Cc1ccccc1)C(=O)N[C@@H](CCCNC(=N)N)C(=O)N[C@H](Cc1ccc(I)cc1)C(=O)NC(Cc1ccccc1)C(N)=O (stereo in doubt) |  | < 20 | inactive | inactive | 

Now from value to compound:

Row | Activity [1] [%] | Emax (Melanocortin receptor 4) [%] | inhibition [2] | inhibition [3] | Activity [4] [%] | SMILES
8 |  |  | inactive | inactive | < 20 | CC(=O)N[C@@H](Cc1cnc[nH]1)C(=O)N[C@@H](CCCNC(=N)N)C(=O)N[C@H](Cc1ccc(I)cc1)C(=O)N[C@@H](Cc1ccc(-c2ccccc2)cc1)C(N)=O
9 | < 20 | < 20 | inactive | inactive |  | CC(=O)N[C@@H](Cc1ccc(-c2ccccc2)cc1)C(=O)N[C@@H](CCCNC(=N)N)C(=O)N[C@H](Cc1ccc(I)cc1)C(=O)N[C@@H](Cc1ccc2ccccc2c1)C(N)=O (Ac-[Bip]R[dPhe(4-I)][2Nal]-NH2)
10 |  | < 20 | inactive | inactive |  | CC(=O)N[C@@H](Cc1ccc(-c2ccccc2)cc1)C(=O)N[C@@H](CCCNC(=N)N)C(=O)N[C@H](Cc1ccc(I)cc1)C(=O)N[C@H](Cc1ccc2ccccc2c1)C(N)=O (Ac-[Bip]R[dPhe(4-I)][d2Nal]-NH2)
11 |  |  | inactive | inactive | < 20 | CC(=O)N[C@@H](Cc1csc2ccccc12)C(=O)N[C@@H](CCCNC(=N)N)C(=O)N[C@H](Cc1ccc(I)cc1)C(=O)N[C@@H](Cc1ccc(-c2ccccc2)cc1)C(N)=O (Ac-[Bta]R[dPhe(4-I)][Bip]-NH2)
12 |  |  |  |  | < 20 | CC(=O)N[C@H](Cc1ccc2ccccc2c1)C(=O)N[C@@H](CCCNC(=N)N)C(=O)N[C@H](Cc1ccc(I)cc1)C(=O)N[C@@H](Cc1ccc(-c2ccccc2)cc1)C(N)=O (Ac-[d2Nal]R[dPhe(4-I)][Bip]-NH2)
13 |  | < 20 | inactive | inactive |  | CC(=O)NC(Cc1ccccc1)C(=O)N[C@@H](CCCNC(=N)N)C(=O)N[C@H](Cc1ccc(I)cc1)C(=O)N[C@@H](Cc1ccc(-c2ccccc2)cc1)C(N)=O (stereo in doubt)
